Data taken from ChEMBL document CHEMBL4732088, “Identification and optimization of piperlongumine analogues as potential antioxidant and anti-inflammatory agents via activation of Nrf2” (Eur J Med Chem, 2021).
The source made the active and inactive calls. The rule behind the calls is not given here.

Assays:
PC-12 [1] = assay: Protection against H2O2-induced oxidative damage in rat PC12 cells assessed as intracellular ROS level by measuring mean fluorescence intensity at 20 uM pretreated with compound followed by H2O2 stimulation by DCFH-DA staining based flow cytometry (reference value: 233032.55); assay type: functional
PC-12 [2] = assay: Protection against 6-OHDA-induced apoptosis in rat PC12 cells assessed as viable cells at 5 uM incubated for 24 hrs by annexin V FITC/propidium iodide staining based flow cytometry (reference value: 72.0 %); assay type: functional; details: read-out: Activity
[3] = target: T1, Nuclear factor erythroid 2-related factor 2 (Mus musculus) (UniProt Q60795); assay: Activation of Nrf2 in mouse BV2 cells assessed as upregulation of NQO-1 protein expression after 24 hrs by Western blot analysis; assay type: cell-based; details: BV-2, filed as activator, dose 5-20 µM
T1 sequence (whole entry): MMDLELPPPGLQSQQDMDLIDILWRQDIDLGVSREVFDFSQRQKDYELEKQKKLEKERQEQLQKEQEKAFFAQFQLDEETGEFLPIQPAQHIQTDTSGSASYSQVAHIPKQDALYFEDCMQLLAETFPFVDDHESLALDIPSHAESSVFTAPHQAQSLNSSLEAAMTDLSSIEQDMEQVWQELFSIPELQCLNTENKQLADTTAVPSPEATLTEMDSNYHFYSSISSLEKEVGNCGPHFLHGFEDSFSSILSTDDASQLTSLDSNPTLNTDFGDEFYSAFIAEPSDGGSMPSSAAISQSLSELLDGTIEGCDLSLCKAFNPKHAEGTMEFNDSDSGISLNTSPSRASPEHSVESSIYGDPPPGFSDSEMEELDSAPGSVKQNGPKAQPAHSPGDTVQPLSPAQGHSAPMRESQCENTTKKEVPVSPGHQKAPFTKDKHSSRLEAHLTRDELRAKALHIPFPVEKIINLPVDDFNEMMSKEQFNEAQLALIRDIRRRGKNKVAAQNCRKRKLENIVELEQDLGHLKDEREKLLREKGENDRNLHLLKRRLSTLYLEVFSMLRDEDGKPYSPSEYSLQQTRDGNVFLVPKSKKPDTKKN
Procedure, shortened: (§1)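 BV2 microglia exposed to compound for 24 h over a concentration series; Nrf2, NQO1, HO-1, TrxR1, GCLM and GCLC protein levels read by Western blot.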

PC-12 [4] = assay: Protection against H2O2-induced apoptosis in rat PC12 cells assessed as necrotic cells at 5 uM incubated for 24 hrs by annexin V FITC/propidium iodide staining based flow cytometry (reference value: 0.6 %); assay type: functional
[5] = target: T2, Nuclear factor erythroid 2-related factor 2 (Rattus norvegicus) (UniProt O54968); assay: Activation of Nrf2 in rat PC12 cells assessed as increase in HO-1 protein level after 24 hrs by Western blot analysis; assay type: cell-based; details: PC-12, filed as activator, dose 5-20 µM
T2 sequence (whole entry): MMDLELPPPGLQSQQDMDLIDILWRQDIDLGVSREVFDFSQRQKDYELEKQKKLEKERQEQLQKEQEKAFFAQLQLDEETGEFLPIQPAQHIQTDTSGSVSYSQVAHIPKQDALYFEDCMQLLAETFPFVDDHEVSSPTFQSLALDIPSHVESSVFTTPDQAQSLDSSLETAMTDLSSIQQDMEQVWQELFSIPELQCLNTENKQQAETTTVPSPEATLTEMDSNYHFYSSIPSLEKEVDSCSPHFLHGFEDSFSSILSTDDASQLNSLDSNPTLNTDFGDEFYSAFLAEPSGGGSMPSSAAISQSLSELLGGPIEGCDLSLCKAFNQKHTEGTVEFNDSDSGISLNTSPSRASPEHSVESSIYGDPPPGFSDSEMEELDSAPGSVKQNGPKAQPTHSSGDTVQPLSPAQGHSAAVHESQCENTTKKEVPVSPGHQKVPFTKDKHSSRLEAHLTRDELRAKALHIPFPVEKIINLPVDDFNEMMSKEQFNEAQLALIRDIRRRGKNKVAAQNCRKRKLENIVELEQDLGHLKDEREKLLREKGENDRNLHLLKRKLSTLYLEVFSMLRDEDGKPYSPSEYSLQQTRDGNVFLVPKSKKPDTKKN
Procedure, shortened: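 PC12 cells treated with compound for 24 h at rising concentrations; NQO1, HO-1, TrxR1, GCLM, GCLC protein detected by Western blot.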

PC-12 [6] = assay: Protection against 6-OHDA-induced oxidative damage in rat PC12 cells assessed as intracellular ROS level by measuring mean fluorescence intensity at 20 uM pretreated with compound followed by 6-OHDA stimulation by DCFH-DA staining based flow cytometry (reference value: 26327.34); assay type: functional
PC-12 [7] = assay: Protection against 6-OHDA-induced apoptosis in rat PC12 cells assessed as late apoptotic cells at 5 uM incubated for 24 hrs by annexin V FITC/propidium iodide staining based flow cytometry (reference value: 7.6 %); assay type: functional
PC-12 [8] = assay: Protection against 6-OHDA-induced apoptosis in rat PC12 cells assessed as necrotic cells at 20 uM incubated for 24 hrs by annexin V FITC/propidium iodide staining based flow cytometry (reference value: 1.1 %); assay type: functional
[9] = target: T1, Nuclear factor erythroid 2-related factor 2 (Mus musculus); assay: Activation of Nrf2 in mouse BV2 cells assessed as upregulation of HO-1 protein expression after 24 hrs by Western blot analysis; assay type: cell-based; details: BV-2, filed as activator, dose 5-20 µM; procedure, shortened: as §1
PC-12 [10] = assay: Protection against H2O2-induced oxidative damage in rat PC12 cells assessed as intracellular ROS level by measuring mean fluorescence intensity at 10 uM pretreated with compound followed by H2O2 stimulation by DCFH-DA staining based flow cytometry (reference value: 233032.55); assay type: functional
PC-12 [11] = assay: Protection against 6-OHDA-induced apoptosis in rat PC12 cells assessed as viable cells at 10 uM incubated for 24 hrs by annexin V FITC/propidium iodide staining based flow cytometry (reference value: 72.0 %); assay type: functional; details: read-out: Activity
PC-12 [12] = assay: Protection against H2O2-induced apoptosis in rat PC12 cells assessed as necrotic cells at 20 uM incubated for 24 hrs by annexin V FITC/propidium iodide staining based flow cytometry (reference value: 0.6 %); assay type: functional
PC-12 [13] = assay: Neuroprotective activity against H2O2-induced cell damage in rat PC12 cells preincubated for 24 hrs followed by H2O2 treatment by MTT assay; assay type: functional, cell-based; details: dose 5-20 µM
Procedure, shortened: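 PC12 cells pretreated 24 h with compound (5, 10, 20 μM), then H₂O₂ (200 μM) or 6-OHDA (150 μM); viability by MTT; mean ± SD, three independent experiments.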

BV-2 = assay: Antiinflammatory activity in mouse BV2 cells transfected with control siRNA assessed as reduction in LPS-induced NO production at 20 uM pretreated with compound followed by LPS stimulation for 18 hrs
PC-12 [14] = assay: Cytoprotective activity against H2O2-induced neurotoxicity in rat PC12 cells assessed as reduction in LDH release at 5 to 20 uM preincubated for 24 hrs followed by H2O2 treatment by LDH assay; assay type: functional, cell-based; details: dose 5-20 µM
Procedure, shortened: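 PC12 cells pretreated with compound (5, 10, 20 μM) for 24 h, then H₂O₂ or 6-OHDA; membrane damage read as LDH leakage; mean ± SD of three independent experiments.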

[15] = target: T1, Nuclear factor erythroid 2-related factor 2 (Mus musculus); assay: Activation of Nrf2 in mouse BV2 cells assessed as decrease in LPS-induced NO production pretreated with compound followed by LPS stimulation after 18 hrs by Griess reagent based assay; assay type: cell-based; details: BV-2, filed as activator, dose 5-20 µM
Procedure, shortened: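 BV2 microglia pretreated with compound, then LPS (1µg/mL) for 18 h; NO in medium measured by Griess method; mean ± SD, n = 3.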

Structure (SMILES): CCN(C)C(=O)N1CCN(C(=O)/C=C/c2ccc(F)cc2)C1=O
- Flu intensity (PC-12 [1]): 130822.7
- viability at 5 µM (PC-12 [2]): 81.5%
- Activity [3]: Dose-dependent effect
- Activity (PC-12 [4]): 0.9%
- Activity [5]: Dose-dependent effect
- Flu intensity (PC-12 [6]): 9730
- Activity (PC-12 [7]): 6.4%
- Activity (PC-12 [8]): 0.8%
- Activity [9]: Dose-dependent effect
- Flu intensity (PC-12 [10]): 146612.92
- viability at 10 µM (PC-12 [11]): 85.4%
- Activity (PC-12 [12]): 0.3%
- Activity (PC-12 [13]): Dose-dependent effect
- Activity (BV-2): Active
- Activity (PC-12 [14]): Active
- Activity [15]: Dose-dependent effect
